Compound activity as filed in PubChem.
CFTR F508del cor: correctors of CFTR F508del function in bronchial epithelial cells | 350,000 tested, 0.36% active | activity (quench increase), % at 7.58 µM | AID 720511 | CFBE cells, YFP halide quenching; stimulated with forskolin plus potentiator P3; % fluorescence drop versus neutral controls;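 active = mean added fluorescence quench of at least 8% versus neutral control, with both replicates also reaching 8%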;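 note: cells transiently co-express mutant CFTR-F508del with the halide-sensitive YFP; corrector assay measuring rescue of mutant channel to the surface after 24 h compound exposure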
E-selectin induc: induces E-selectin expression in human endothelial cells; P16581; HUVEC E-selectin immunofluorescence imaging; normalized: neutral wells 0, TNF-alpha wells 100; activation, % at 7.58 µM; 260,000 tested, 0.37% active; AID 686992;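 active = mean E-selectin-positive cell signal at least 10% of the positive control, reached in at least 60% of replicates, without over 20% cell loss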
Target sequence (P16581 whole entry, looked up): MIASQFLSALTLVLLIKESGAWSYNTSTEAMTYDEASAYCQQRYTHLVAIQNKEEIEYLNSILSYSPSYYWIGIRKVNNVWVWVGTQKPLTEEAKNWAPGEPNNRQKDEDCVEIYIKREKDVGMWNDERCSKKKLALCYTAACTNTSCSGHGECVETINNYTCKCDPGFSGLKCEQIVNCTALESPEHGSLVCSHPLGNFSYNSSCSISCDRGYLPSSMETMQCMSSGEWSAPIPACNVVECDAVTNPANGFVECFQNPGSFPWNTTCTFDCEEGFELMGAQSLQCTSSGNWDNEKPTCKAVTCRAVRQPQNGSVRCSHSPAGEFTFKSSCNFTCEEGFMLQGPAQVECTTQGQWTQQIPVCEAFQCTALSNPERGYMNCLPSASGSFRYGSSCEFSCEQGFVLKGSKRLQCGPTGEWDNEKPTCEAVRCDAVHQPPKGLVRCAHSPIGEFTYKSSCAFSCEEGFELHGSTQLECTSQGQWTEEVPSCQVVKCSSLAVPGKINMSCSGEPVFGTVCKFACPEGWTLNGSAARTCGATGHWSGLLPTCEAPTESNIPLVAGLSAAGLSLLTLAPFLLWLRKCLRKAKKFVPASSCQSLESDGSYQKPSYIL
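Assay system: HUVEC primary endothelial cells. Input: 3,000 HUVEC seeded per well. Doses: one compound dose added by pin transfer. Read-out basis: % PE-positive cells. Benchmarks: TNF-alpha high, DMSO low. Detection: immunofluorescence imaging. Buffer or medium: EGM-2, gelatin.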
Xi reactivation: activators of X-chromosome reactivation in mouse fibroblasts; XiGFP mouse fibroblasts, % GFP-positive cells imaging, 3 d; cells co-treated with 5-aza-dC sensitizer; scaled so ellipticine positive control = 100%; activation, % at 7.58 µM; 360,000 tested, 0.055% active;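 active = mean normalized replicate activation at least 10% and every replicate at or above 10%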
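System: SV40-immortalized XiGFP fibroblast cells, line 68-5-11 / Incubation: 3-day compound exposure, then 15 min fixation at room temperature / Compound: single concentration per compound, delivered by pin transfer / Buffer or medium: DMEM plus 5-aza-dC sensitizer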
Each line names hits and unclear results; the compound was inactive in the other large screens. Only some compounds are listed: those with a hit (about 0.61% of all), similar ones and a draw of the others.

O=C(C[C@H]1C[C@@H]2c3cc(NC(=O)C4CCOCC4)ccc3O[C@@H]2[C@@H](CO)O1)NCCN1CCCCC1	none
COc1ccc(NC(=O)c2cc(C3CC3)nc3c2cnn3C(C)C)cc1OC	none
COc1ccc2c(c1)C(=O)CC(c1ccc3c(c1)OCCO3)O2 (centres undefined)	CFTR F508del cor 12
COc1ccc2[nH]c(C(=O)N/N=C/c3ccc(O)cc3O)cc2c1	CFTR F508del cor 12.0 (no result: E-selectin induc)
O=C1/C(=C\c2c(NCCOCCO)nc3ccccn3c2=O)SC(=S)N1Cc1ccco1	E-selectin induc 72.7
CCCC#Cc1ccc2c(c1)O[C@@H](CN(C)C(=O)C1CC1)[C@@H](C)CN([C@@H](C)CO)S2(=O)=O	none
Cc1ccc(NS(=O)(=O)c2ccc(-c3cnc(C4CC4)o3)cc2)c(C)c1	none (no result: E-selectin induc)
CCOC(=O)/C=c1\s/c(=C\c2ccc3cc(OC)ccc3c2)c(=O)n1CC(=O)NCc1ccc2c(c1)OCO2	Xi reactivation 28.3 (no result: E-selectin induc)
O=C(NCc1nnnn1-c1ccc(Cl)cc1)C(=O)c1c[nH]c2ccccc12	CFTR F508del cor 11.0
COc1ccc2c3c([nH]c2c1)[C@H](CO)N(CC1CC1)CC31CN(S(=O)(=O)c2cccc(F)c2)C1	none
COCC(=O)N1[C@@H](CO)[C@H](c2ccccc2)[C@@H]1CNC(=O)c1ccccn1	none
CCOc1ccccc1NC(=O)N1CCC(NC(=O)C2CCCCC2)CC1	E-selectin induc 35
COc1cc(Cl)c(CC(=O)c2c[nH]c3ccccc23)cc1OC	none
O=C(OCc1cccc(Cl)c1)c1cc([N+](=O)[O-])ccc1N1CCOCC1	none
O=C([C@H]1[C@H](CO)[C@H]2Cn3c(cccc3=O)[C@H]2N1CC1CCCC1)N1CCCCC1	none
COc1cc(OC)c2c(-c3cccc(-c4ccc(NC(C)=O)cc4)c3)cc(=O)oc2c1	none (no result: E-selectin induc)
COc1cc(OC)cc(C(=O)OCC(=O)NC(c2ccccc2)c2ccccc2)c1	CFTR F508del cor 8.2
Cc1cccc(CC(=O)c2c[nH]c3ccccc23)c1	E-selectin induc 74.6
CNC[C@H]1Oc2ccc(NC(=O)Nc3ccc(C(F)(F)F)cc3)cc2C(=O)N([C@H](C)CO)C[C@H]1C	none (no result: E-selectin induc)
O=C(NCC(c1ccco1)N1CCc2ccccc21)C(=O)Nc1ccccc1F (centres undefined)	none (no result: E-selectin induc)
CC(=O)N1CC23C=CC(CC2CC12CCCCCC2)O3 (centres undefined)	E-selectin induc 35.2
O=C(NCC[C@H]1CC[C@@H](NS(=O)(=O)Cc2ccccc2)[C@@H](CO)O1)C1CCCC1	none
CC(C)NC(=O)Nc1ccc2c(c1)CC(=O)N([C@@H](C)CO)C[C@@H](C)[C@H](CN(C)Cc1ccc(C(=O)O)cc1)O2	none
Cc1cc(Br)cn2c(Cc3ccccc3)c(-c3ccc(Cl)cc3)nc12	none
O=C(C[C@H]1C[C@H]2c3cc(NS(=O)(=O)c4ccc(F)cc4)ccc3O[C@H]2[C@H](CO)O1)N1CCCCC1	none
C=CCN(CC=C)C(=O)Nc1cc(OC)ccc1OC	none
C[C@H](CO)N1C[C@H](C)[C@@H](CN(C)Cc2ccccc2)OCCCC[C@H](C)Oc2ccc(NS(C)(=O)=O)cc2C1=O	none
CCCCc1c(O)nc2ccccn2c1=O	none
C[C@H]1CN([C@@H](C)CO)C(=O)c2cc(NS(=O)(=O)c3ccc(Cl)cc3)ccc2O[C@H]1CN(C)S(=O)(=O)c1ccc(Cl)cc1	none
COc1ccc(C(=O)OCC(=O)N2C(C)CCCC2C)cc1S(=O)(=O)N1CCOCC1 (centres undefined)	CFTR F508del cor 11.0
COc1ccc(N2CCN(C(=O)c3cc(=O)[nH]c4ccccc34)CC2)cc1	none (no result: E-selectin induc)
CC(C)NC(=O)N(C)C[C@@H]1Oc2ccc(NC(=O)Cc3cn(C)c4ccccc34)cc2C(=O)N([C@H](C)CO)C[C@H]1C	E-selectin induc 49
Cc1ccc(S(=O)(=O)N(C)C[C@@H]2Oc3c(NS(=O)(=O)c4ccc(Cl)cc4)cccc3C(=O)N([C@@H](C)CO)C[C@H]2C)cc1	E-selectin induc 49.1
